According to ChEMBL document CHEMBL1156261, “Evaluation of substituted N,N'-diarylsulfonamides as activators of the tumor cell specific M2 isoform of pyruvate kinase” (J Med Chem, 2010):
Active and inactive are the calls of the source. The rule behind the calls is not given here.

What follows are compounds tested against Pyruvate kinase PKLR (Homo sapiens) (UniProt P30613) (assay: Activation of PKR assessed as pyruvate formation by fluorescent pyruvate kinase-lactate dehydrogenase coupled assay relative to control). Conditions: not given.
Design: concentration or dose not given beside the values

Sequence of Pyruvate kinase PKLR (Homo sapiens) (P30613 whole entry, looked up): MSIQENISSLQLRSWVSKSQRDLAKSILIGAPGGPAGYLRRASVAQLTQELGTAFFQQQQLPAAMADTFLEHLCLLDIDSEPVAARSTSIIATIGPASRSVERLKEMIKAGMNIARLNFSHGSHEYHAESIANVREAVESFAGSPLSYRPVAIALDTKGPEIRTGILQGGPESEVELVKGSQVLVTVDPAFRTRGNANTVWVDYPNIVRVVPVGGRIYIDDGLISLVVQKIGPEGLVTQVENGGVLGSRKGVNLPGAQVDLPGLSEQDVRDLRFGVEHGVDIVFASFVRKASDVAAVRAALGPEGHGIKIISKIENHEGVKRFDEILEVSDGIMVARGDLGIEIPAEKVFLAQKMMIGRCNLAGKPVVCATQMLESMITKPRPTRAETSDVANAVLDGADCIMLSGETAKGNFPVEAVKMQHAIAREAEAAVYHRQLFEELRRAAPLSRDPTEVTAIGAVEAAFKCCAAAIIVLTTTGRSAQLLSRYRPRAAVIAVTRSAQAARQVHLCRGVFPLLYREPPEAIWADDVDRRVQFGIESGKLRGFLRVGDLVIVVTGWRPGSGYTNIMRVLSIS

Structure (SMILES)	Activity [%]
O=S(=O)(NC1CCN(S(=O)(=O)c2c(F)cccc2F)CC1)c1ccc2c(c1)OCCO2	< 30
O=S(=O)(c1ccc2c(c1)OCCO2)N1CCN(S(=O)(=O)c2cccc[n+]2[O-])CC1	< 30
O=S(=O)(NCC1CN(S(=O)(=O)c2c(F)cccc2F)C1)c1ccc2c(c1)OCCO2	< 30
C[C@@H]1CN(S(=O)(=O)c2ccc3c(c2)OCCO3)CCN1S(=O)(=O)c1c(F)cccc1F	< 30
O=S(=O)(NCC1CN(S(=O)(=O)c2ccc3c(c2)OCCO3)C1)c1c(F)cccc1F	< 30
O=S(=O)(N[C@H]1CC[C@@H](NS(=O)(=O)c2c(F)cccc2F)CC1)c1ccc2c(c1)OCCO2	< 30

The compounds below were run against Pyruvate kinase PKLR (Homo sapiens) (UniProt P30613) (assay: Activation of PKR assessed as ATP product formation by luminescent pyruvate kinase-luciferase coupled assay relative to control). Conditions: not given.
Design: concentration or dose not given beside the values
In short: (§1)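 Luciferase-coupled ATP production assay run as for PKM2: imidazole pH 7.2 buffer with KCl, MgCl2, Tween 20 and BSA, 0.1 mM ADP, 0.5 mM PEP, 1 h at r.t., Kinase-Glo luminescence. Enzyme final concentrations were PKM1 1 nM, PKL 0.1 nM, PKR 0.1 nM. % activation normalized to DMSO (neutral) and no-enzyme controls.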

Structure (SMILES)	Activity [%]
O=S(=O)(NC1CCN(S(=O)(=O)c2c(F)cccc2F)CC1)c1ccc2c(c1)OCCO2	< 30
O=S(=O)(c1ccc2c(c1)OCCO2)N1CCN(S(=O)(=O)c2cccc[n+]2[O-])CC1	< 30
O=S(=O)(NCC1CN(S(=O)(=O)c2c(F)cccc2F)C1)c1ccc2c(c1)OCCO2	< 30
C[C@@H]1CN(S(=O)(=O)c2ccc3c(c2)OCCO3)CCN1S(=O)(=O)c1c(F)cccc1F	< 30
O=S(=O)(NCC1CN(S(=O)(=O)c2ccc3c(c2)OCCO3)C1)c1c(F)cccc1F	< 30
O=S(=O)(N[C@H]1CC[C@@H](NS(=O)(=O)c2c(F)cccc2F)CC1)c1ccc2c(c1)OCCO2	< 30

The compounds below were run against Pyruvate kinase PKLR (Homo sapiens) (UniProt P30613) (assay: Activation of PKL assessed as pyruvate formation by fluorescent pyruvate kinase-lactate dehydrogenase coupled assay relative to control). Conditions: not given.
Design: concentration or dose not given beside the values

Structure (SMILES)	Activity [%]
O=S(=O)(NC1CCN(S(=O)(=O)c2c(F)cccc2F)CC1)c1ccc2c(c1)OCCO2	< 30
O=S(=O)(c1ccc2c(c1)OCCO2)N1CCN(S(=O)(=O)c2cccc[n+]2[O-])CC1	< 30
O=S(=O)(NCC1CN(S(=O)(=O)c2c(F)cccc2F)C1)c1ccc2c(c1)OCCO2	< 30
C[C@@H]1CN(S(=O)(=O)c2ccc3c(c2)OCCO3)CCN1S(=O)(=O)c1c(F)cccc1F	< 30
O=S(=O)(NCC1CN(S(=O)(=O)c2ccc3c(c2)OCCO3)C1)c1c(F)cccc1F	< 30
O=S(=O)(N[C@H]1CC[C@@H](NS(=O)(=O)c2c(F)cccc2F)CC1)c1ccc2c(c1)OCCO2	< 30

These compounds were tested against Pyruvate kinase PKLR (Homo sapiens) (UniProt P30613) (assay: Activation of PKL assessed as ATP product formation by luminescent pyruvate kinase-luciferase coupled assay relative to control). Conditions: not given.
Design: concentration or dose not given beside the values
In short: as §1

Structure (SMILES)	Activity [%]
O=S(=O)(NC1CCN(S(=O)(=O)c2c(F)cccc2F)CC1)c1ccc2c(c1)OCCO2	< 30
O=S(=O)(c1ccc2c(c1)OCCO2)N1CCN(S(=O)(=O)c2cccc[n+]2[O-])CC1	< 30
O=S(=O)(NCC1CN(S(=O)(=O)c2c(F)cccc2F)C1)c1ccc2c(c1)OCCO2	< 30
C[C@@H]1CN(S(=O)(=O)c2ccc3c(c2)OCCO3)CCN1S(=O)(=O)c1c(F)cccc1F	< 30
O=S(=O)(NCC1CN(S(=O)(=O)c2ccc3c(c2)OCCO3)C1)c1c(F)cccc1F	< 30
O=S(=O)(N[C@H]1CC[C@@H](NS(=O)(=O)c2c(F)cccc2F)CC1)c1ccc2c(c1)OCCO2	< 30

The compounds below were run against T1, Pyruvate kinase PKM (Homo sapiens, UniProt P14618) (assay: Activation of PKM2 assessed as ATP product formation by luminescent pyruvate kinase-luciferase coupled assay). Conditions: read-out: AC50.
In short: (§2)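 Recombinant human PKM2 (0.1 nM final) in 50 mM imidazole pH 7.2, 50 mM KCl, 7 mM MgCl2, 0.01% Tween 20, 0.05% BSA; 0.1 mM ADP, 0.5 mM PEP; 1 h at r.t., then Kinase-Glo luciferase read of ATP formed. Activation % = (c−n)/(n−i)×100 against DMSO and no-enzyme controls; 100% ≈ 2-fold over basal signal. Max response taken at 57 μM; three separate experiments.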
Target sequence in this assay (P14618 whole entry): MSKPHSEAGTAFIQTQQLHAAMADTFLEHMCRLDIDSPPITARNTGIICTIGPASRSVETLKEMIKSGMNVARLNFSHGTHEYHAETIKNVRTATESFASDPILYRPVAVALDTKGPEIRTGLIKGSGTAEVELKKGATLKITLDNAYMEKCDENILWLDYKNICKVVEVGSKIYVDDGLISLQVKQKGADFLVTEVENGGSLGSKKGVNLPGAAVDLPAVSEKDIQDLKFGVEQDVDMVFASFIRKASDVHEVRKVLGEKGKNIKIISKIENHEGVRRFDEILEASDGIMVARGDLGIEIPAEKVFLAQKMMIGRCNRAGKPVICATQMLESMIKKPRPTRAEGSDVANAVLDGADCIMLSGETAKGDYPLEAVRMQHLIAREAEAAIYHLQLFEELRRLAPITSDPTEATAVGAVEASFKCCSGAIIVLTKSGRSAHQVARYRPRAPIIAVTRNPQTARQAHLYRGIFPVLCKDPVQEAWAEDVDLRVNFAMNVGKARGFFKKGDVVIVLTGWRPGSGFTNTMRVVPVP

Structure (SMILES)	AC50 [µM]
O=S(=O)(NC1CCN(S(=O)(=O)c2c(F)cccc2F)CC1)c1ccc2c(c1)OCCO2	9
O=S(=O)(c1ccc2c(c1)OCCO2)N1CCN(S(=O)(=O)c2cccc[n+]2[O-])CC1	> 10
O=S(=O)(NCC1CN(S(=O)(=O)c2c(F)cccc2F)C1)c1ccc2c(c1)OCCO2	3.05
C[C@@H]1CN(S(=O)(=O)c2ccc3c(c2)OCCO3)CCN1S(=O)(=O)c1c(F)cccc1F	2.93
O=S(=O)(NCC1CN(S(=O)(=O)c2ccc3c(c2)OCCO3)C1)c1c(F)cccc1F	4.47
O=S(=O)(N[C@H]1CC[C@@H](NS(=O)(=O)c2c(F)cccc2F)CC1)c1ccc2c(c1)OCCO2	> 35

Each compound was assayed against T1, Pyruvate kinase PKM (assay: Activation of PKM2 assessed as ATP product formation at 57 uM by luminescent pyruvate kinase-luciferase coupled assay relative to fructose-1,6-bis-phosphate). Conditions: not given.
In short: as §2
Target sequence in this assay (P14618 2-531 limits assumed): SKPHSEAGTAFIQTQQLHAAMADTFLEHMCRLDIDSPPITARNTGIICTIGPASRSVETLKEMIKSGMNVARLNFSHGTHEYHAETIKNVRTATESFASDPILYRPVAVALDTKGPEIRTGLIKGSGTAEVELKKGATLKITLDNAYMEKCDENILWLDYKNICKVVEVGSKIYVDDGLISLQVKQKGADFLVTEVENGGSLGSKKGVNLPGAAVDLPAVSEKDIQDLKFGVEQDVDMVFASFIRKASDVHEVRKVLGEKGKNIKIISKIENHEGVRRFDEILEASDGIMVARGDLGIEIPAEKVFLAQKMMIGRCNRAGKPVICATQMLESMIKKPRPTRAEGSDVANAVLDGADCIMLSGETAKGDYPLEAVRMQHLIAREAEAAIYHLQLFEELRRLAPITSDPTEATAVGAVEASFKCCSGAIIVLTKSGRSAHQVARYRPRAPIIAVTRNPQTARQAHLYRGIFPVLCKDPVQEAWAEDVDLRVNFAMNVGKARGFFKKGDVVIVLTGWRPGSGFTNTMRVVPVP

Structure (SMILES)	Activity [%]
O=S(=O)(c1ccc2c(c1)OCCO2)N1CCN(S(=O)(=O)c2cccc[n+]2[O-])CC1	81.5
O=S(=O)(NCC1CN(S(=O)(=O)c2c(F)cccc2F)C1)c1ccc2c(c1)OCCO2	108
C[C@@H]1CN(S(=O)(=O)c2ccc3c(c2)OCCO3)CCN1S(=O)(=O)c1c(F)cccc1F	108
O=S(=O)(NCC1CN(S(=O)(=O)c2ccc3c(c2)OCCO3)C1)c1c(F)cccc1F	93.3
O=S(=O)(N[C@H]1CC[C@@H](NS(=O)(=O)c2c(F)cccc2F)CC1)c1ccc2c(c1)OCCO2	60.7

What follows are compounds tested against T1, Pyruvate kinase PKM (assay: Activation of PKM1 assessed as pyruvate formation by fluorescent pyruvate kinase-lactate dehydrogenase coupled assay). Conditions: not given.
Target sequence in this assay (P14618 2-531 limits assumed): as above

Structure (SMILES)	Activity
O=S(=O)(NC1CCN(S(=O)(=O)c2c(F)cccc2F)CC1)c1ccc2c(c1)OCCO2	inactive
O=S(=O)(c1ccc2c(c1)OCCO2)N1CCN(S(=O)(=O)c2cccc[n+]2[O-])CC1	inactive
O=S(=O)(NCC1CN(S(=O)(=O)c2c(F)cccc2F)C1)c1ccc2c(c1)OCCO2	inactive
C[C@@H]1CN(S(=O)(=O)c2ccc3c(c2)OCCO3)CCN1S(=O)(=O)c1c(F)cccc1F	inactive
O=S(=O)(NCC1CN(S(=O)(=O)c2ccc3c(c2)OCCO3)C1)c1c(F)cccc1F	inactive
O=S(=O)(N[C@H]1CC[C@@H](NS(=O)(=O)c2c(F)cccc2F)CC1)c1ccc2c(c1)OCCO2	inactive

What follows are compounds tested against T1, Pyruvate kinase PKM (assay: Activation of PKM1 assessed as ATP product formation by luminescent pyruvate kinase-luciferase coupled assay). Conditions: not given.
In short: as §1
Target sequence in this assay (P14618 2-531 limits assumed): as above

Structure (SMILES)	Activity
O=S(=O)(NC1CCN(S(=O)(=O)c2c(F)cccc2F)CC1)c1ccc2c(c1)OCCO2	inactive
O=S(=O)(c1ccc2c(c1)OCCO2)N1CCN(S(=O)(=O)c2cccc[n+]2[O-])CC1	inactive
O=S(=O)(NCC1CN(S(=O)(=O)c2c(F)cccc2F)C1)c1ccc2c(c1)OCCO2	inactive
C[C@@H]1CN(S(=O)(=O)c2ccc3c(c2)OCCO3)CCN1S(=O)(=O)c1c(F)cccc1F	inactive
O=S(=O)(NCC1CN(S(=O)(=O)c2ccc3c(c2)OCCO3)C1)c1c(F)cccc1F	inactive
O=S(=O)(N[C@H]1CC[C@@H](NS(=O)(=O)c2c(F)cccc2F)CC1)c1ccc2c(c1)OCCO2	inactive
